# Experimental data from ChEMBL document CHEMBL1629654, “Breakthrough Aspergillus fumigatus and Candida albicans double infection during caspofungin treatment: laboratory characteristics and implication for susceptibility testing” (2009).
# Active and inactive are the calls of the source. No cut-off for these calls is given here.
# Legend:
# Candida albicans [1] = test: Antimicrobial activity against Candida albicans isolate S at 25 ug/ml grown on RPMI 1640 medium after 48 hrs by disk diffusion method; assay type: functional
# How it was run: (§1)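 Disk diffusion on 90-mm RPMI 1640 with 2% glucose agar or on Mueller-Hinton agar. Plates were swabbed in three directions with a yeast suspension of 1–5 × 10^6 cells/ml. Paper disks (6 mm) held 1, 5 or 25 µg drug. Zone diameters were read at 24 and 48 h; values are means of two experiments.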
# Candida albicans [2] = test: Antimicrobial activity against Candida albicans isolate S at 1 ug/ml grown on Muller-Hinton agar medium after 48 hrs by disk diffusion method; assay type: functional; how it was run: as §1
# Candida albicans [3] = test: Antimicrobial activity against Candida albicans isolate S at 25 ug/ml grown on Muller-Hinton agar medium after 48 hrs by disk diffusion method; assay type: functional; how it was run: as §1
# Candida albicans [4] = test: Antimicrobial activity against Candida albicans after 48 hrs by NCCLS microdilution method; assay type: functional
# Nakaseomyces glabratus [5] = test: Antimicrobial activity against Candida glabrata after 48 hrs by NCCLS microdilution method; assay type: functional
# Pichia kudriavzevii [6] = test: Antimicrobial activity against Candida krusei after 48 hrs by NCCLS microdilution method; assay type: functional
# Candida tropicalis [7] = test: Antimicrobial activity against Candida tropicalis after 48 hrs by NCCLS microdilution method; assay type: functional
# Clavispora lusitaniae [8] = test: Antimicrobial activity against Candida lusitaniae after 48 hrs by NCCLS microdilution method; assay type: functional
# Candida parapsilosis [9] = test: Antimicrobial activity against Candida parapsilosis after 48 hrs by NCCLS microdilution method; assay type: functional; conditions: Lodderomyces parapsilosis
# Pichia kudriavzevii [10] = test: Antimicrobial activity against Candida krusei after 48 hrs by broth microdilution method; assay type: functional
# Candida parapsilosis [11] = test: Antimicrobial activity against Candida parapsilosis after 48 hrs by broth microdilution method; assay type: functional; conditions: Lodderomyces parapsilosis
# Clavispora lusitaniae [12] = test: Antimicrobial activity against Candida lusitaniae after 48 hrs by Etest; assay type: functional
# Candida parapsilosis [13] = test: Antimicrobial activity against Candida parapsilosis after 48 hrs by Etest; assay type: functional; conditions: Lodderomyces parapsilosis
# Candida albicans [14] = test: Antimicrobial activity against Candida albicans after 48 hrs by 80% endpoint M27-A2 method; assay type: functional
# Nakaseomyces glabratus [15] = test: Antimicrobial activity against Candida glabrata after 48 hrs by 50% endpoint M27-A2 method; assay type: functional
# Clavispora lusitaniae [16] = test: Antimicrobial activity against Candida lusitaniae after 48 hrs by 50% endpoint M27-A2 method; assay type: functional
# Candida parapsilosis [17] = test: Antimicrobial activity against Candida parapsilosis after 48 hrs by 50% endpoint M27-A2 method; assay type: functional; conditions: Lodderomyces parapsilosis
# Pichia kudriavzevii [18] = test: Antimicrobial activity against Candida krusei after 24 hrs by M27-A3 method; assay type: functional
# Candida tropicalis [19] = test: Antimicrobial activity against Candida tropicalis after 24 hrs by M27-A3 method; assay type: functional
# Clavispora lusitaniae [20] = test: Antimicrobial activity against Candida lusitaniae after 24 hrs by M27-A3 method; assay type: functional
# Candida parapsilosis [21] = test: Antimicrobial activity against Candida parapsilosis after 24 hrs by M27-A3 method; assay type: functional; conditions: Lodderomyces parapsilosis
# Candida albicans [22] = test: Antimicrobial activity against Candida albicans isolate C after 24 hrs by microdilution method; assay type: functional
# How it was run: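 Broth microdilution in microtiter plates, read spectrophotometrically at 490 nm. MIC taken as the lowest drug dilution giving 50% growth inhibition. C. krusei […] run as control in each run. Read at 24 h and 48 h; trailing growth noted at 48 h.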
# Candida albicans [23] = test: Antimicrobial activity against Candida albicans isolate S at 1 ug/ml grown on RPMI 1640 medium after 48 hrs by disk diffusion method; assay type: functional; how it was run: as §1
# Candida albicans [24] = test: Antimicrobial activity against Candida albicans isolate R at 0.5 ug/ml after 48 hrs by agar dilution method; assay type: functional, organism-based
# How it was run: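 Sabouraud agar wells contained caspofungin 0, 0.5, 1 or 2 µg/ml, or anidulafungin 0, 0.003, 0.125 or 0.5 µg/ml. Isolates were subcultured 2 days on CHROMagar. Suspensions of 1–5 × 10^6 CFU/ml in sterile water were diluted 1,500-fold, and 5 µl (about 3–15 cells) was spread per well. Growth was scored.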
# Candida albicans [25] = test: Antimicrobial activity against Candida albicans isolate R after 48 hrs by EUCAST microdilution method; assay type: functional
# How it was run: (§2)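 EUCAST broth microdilution, plates read spectrophotometrically at 490 nm. MIC is the lowest dilution giving 50% growth inhibition. C. krusei […] control included in each run.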
# Candida albicans [26] = test: Antimicrobial activity against Candida albicans isolate R at 1 ug/ml after 48 hrs by agar dilution method; assay type: functional, organism-based
# How it was run: (§3)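 Agar dilution on Sabouraud agar with caspofungin at 0, 0.5, 1 and 2 per ml. Isolates were subcultured 2 days on CHROMagar. Suspensions of 1×10^6 to 5×10^6 CFU/ml in sterile water were diluted 1,500-fold, and approximately 3 to 15 cells were spread per agar surface. Growth or no growth was scored, with repeated testing.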
# Candida albicans [27] = test: Antimicrobial activity against Candida albicans isolate R at 2 ug/ml after 48 hrs by agar dilution method; assay type: functional, organism-based; how it was run: as §3
# Candida albicans [28] = test: Antimicrobial activity against Candida albicans isolate C at 1 ug/ml after 48 hrs by agar dilution method; assay type: functional, organism-based; how it was run: as §3
# Candida albicans [29] = test: Antimicrobial activity against Candida albicans isolate S obtained from blood culture of patient 4 days after admission by EUCAST microdilution method; assay type: functional; conditions: 96 h; how it was run: as §2
# Candida albicans [30] = test: Antimicrobial activity against Candida albicans obtained from hemodialysis catheter tip 35 days after admission by Etest; assay type: functional
# How it was run: (§4)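 Etest on RPMI 1640 agar with 2% glucose, performed according to the manufacturer's recommendations.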
# Candida albicans [31] = test: Antimicrobial activity against Candida albicans isolate R obtained from urine of patient 38 days after admission by Etest; assay type: functional; how it was run: as §4
# Candida albicans [32] = test: Antimicrobial activity against Candida albicans isolate S infected in NMRI mouse assessed as decrease in kidney bacterial burden at 6 mg/kg, ip measured on day 4; assay type: functional, organism-based; set-up: dose 6 mg/kg
# Candida albicans [33] = test: Antimicrobial activity against Candida albicans isolate R at 5 ug/ml grown on RPMI 1640 medium after 24 hrs by disk diffusion method; assay type: functional; how it was run: as §1
# Candida albicans [34] = test: Antimicrobial activity against Candida albicans isolate R at 1 ug/ml grown on Muller-Hinton agar medium after 24 hrs by disk diffusion method; assay type: functional; how it was run: as §1
# Candida albicans [35] = test: Antimicrobial activity against Candida albicans isolate R at 25 ug/ml grown on RPMI 1640 medium after 48 hrs by disk diffusion method; assay type: functional; how it was run: as §1
# Candida albicans [36] = test: Antimicrobial activity against Candida albicans isolate R at 25 ug/ml grown on Muller-Hinton agar medium after 48 hrs by disk diffusion method; assay type: functional; how it was run: as §1
# Candida albicans [37] = test: Antimicrobial activity against Candida albicans isolate S at 1 ug/ml grown on RPMI 1640 medium after 24 hrs by disk diffusion method; assay type: functional; how it was run: as §1
# Candida albicans [38] = test: Antimicrobial activity against Candida albicans isolate S at 25 ug/ml grown on RPMI 1640 medium after 24 hrs by disk diffusion method; assay type: functional; how it was run: as §1
# Candida albicans [39] = test: Antimicrobial activity against Candida albicans isolate S at 1 ug/ml grown on Muller-Hinton agar medium after 24 hrs by disk diffusion method; assay type: functional; how it was run: as §1
# Candida albicans [40] = test: Antimicrobial activity against Candida albicans isolate S at 25 ug/ml grown on Muller-Hinton agar medium after 24 hrs by disk diffusion method; assay type: functional; how it was run: as §1
# Candida albicans [41] = test: Antimicrobial activity against Candida albicans after 48 hrs
# Debaryomyces hansenii = test: Antimicrobial activity against Candida famata after 48 hrs by M27-A method
# Candida parapsilosis [42] = test: Antimicrobial activity against Candida parapsilosis after 48 hrs by M27-A method; conditions: Lodderomyces parapsilosis
smiles,measurement,setting,value
CC[C@H](C)C[C@H](C)CCCCCCCCC(=O)N[C@H]1C[C@@H](O)[C@@H](NCCN)NC(=O)[C@@H]2[C@@H](O)CCN2C(=O)[C@H]([C@H](O)CCN)NC(=O)[C@H]([C@H](O)[C@@H](O)c2ccc(O)cc2)NC(=O)[C@@H]2C[C@@H](O)CN2C(=O)[C@H]([C@@H](C)O)NC1=O [CASPOFUNGIN],inhibition zone (IZ),Candida albicans [1],26.4 mm
same,inhibition zone (IZ),Candida albicans [2],12.5 mm
same,inhibition zone (IZ),Candida albicans [3],24.9 mm
same,MIC90,Candida albicans [4],0.5 µg/mL
same,MIC90,Nakaseomyces glabratus [5],1 µg/mL
same,MIC90,Pichia kudriavzevii [6],1 µg/mL
same,MIC90,Candida tropicalis [7],0.5 µg/mL
same,MIC90,Clavispora lusitaniae [8],2 µg/mL
same,MIC90,Candida parapsilosis [9],2 µg/mL
same,MIC90,Pichia kudriavzevii [10],2 µg/mL
same,MIC90,Candida parapsilosis [11],2 µg/mL
same,MIC90,Clavispora lusitaniae [12],2 µg/mL
same,MIC90,Candida parapsilosis [13],2 µg/mL
same,MIC90,Candida albicans [14],0.5 µg/mL
same,MIC90,Nakaseomyces glabratus [15],1 µg/mL
same,MIC90,Clavispora lusitaniae [16],2 µg/mL
same,MIC90,Candida parapsilosis [17],2 µg/mL
same,MIC90,Pichia kudriavzevii [18],0.25 µg/mL
same,MIC90,Candida tropicalis [19],0.06 µg/mL
same,MIC90,Clavispora lusitaniae [20],0.25 µg/mL
same,MIC90,Candida parapsilosis [21],1 µg/mL
same,MIC,Candida albicans [22],≤ 0.06 µg/mL
same,inhibition zone (IZ),Candida albicans [23],10.5 mm
same,growth inhibition (GI),Candida albicans [24],inactive
same,MIC,Candida albicans [25],1 µg/mL
same,growth inhibition (GI),Candida albicans [26],inactive
same,growth inhibition (GI),Candida albicans [27],inactive
same,growth inhibition (GI),Candida albicans [28],Active
same,MIC,Candida albicans [29],0.25 µg/mL
same,MIC,Candida albicans [30],32 µg/mL
same,MIC,Candida albicans [31],> 32 µg/mL
same,Activity,Candida albicans [32],Active
same,inhibition zone (IZ),Candida albicans [33],8.6 mm
same,inhibition zone (IZ),Candida albicans [34],6.1 mm
same,inhibition zone (IZ),Candida albicans [35],11.9 mm
same,inhibition zone (IZ),Candida albicans [36],12.7 mm
same,inhibition zone (IZ),Candida albicans [37],10.7 mm
same,inhibition zone (IZ),Candida albicans [38],25.3 mm
same,inhibition zone (IZ),Candida albicans [39],12.1 mm
same,inhibition zone (IZ),Candida albicans [40],23.3 mm
same,MIC90,Candida albicans [41],0.25 µg/mL
same,MIC90,Debaryomyces hansenii,> 8 µg/mL
same,MIC90,Candida parapsilosis [42],4 µg/mL
